pIC50: −log10 of the molar value.
How the values were obtained:
[1] = Drug uptake in C57BL/6 mouse adrenal gland at 10 mg/kg, iv as single dose measured at 24 hrs; format: ADME, organism-based; set-up: dose 10 mg/kg, route intravenous; conditions: in vivo
Lung [2] = assay: Drug uptake in C57BL/6 mouse lung at 10 mg/kg, iv as single dose measured at 24 hrs; format: ADME, organism-based; set-up: dose 10 mg/kg, route intravenous; conditions: in vivo
Muscle tissue [3] = assay: Drug uptake in C57BL/6 mouse muscle at 10 mg/kg, iv as single dose measured at 24 hrs; format: ADME, organism-based; set-up: dose 10 mg/kg, route intravenous; conditions: in vivo
[4] = Drug uptake in C57BL/6 mouse retina at 10 mg/kg, iv as single dose measured at 24 hrs; format: ADME, organism-based; set-up: dose 10 mg/kg, route intravenous; conditions: in vivo
Outline: (§1)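 Adult C57BL/6 mice received a single bolus of 10 mg/kg by tail-vein iv injection or 100 or 200 mg/kg by oral gavage, with n = 5 per group and vehicle controls. Samples were taken at 0.5–48 h. Blood came by cardiac puncture under isoflurane, and tissues were dissected at the same time and frozen at −80°C. Tissues were homogenized in 5 mM ammonium formate, pH 7, and assayed by LC-ESI-MS/MS against matrix-matched standards.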

Brain [5] = assay: Drug uptake in C57BL/6 mouse brain at 10 mg/kg, iv as single dose measured at 24 hrs; format: ADME, organism-based; set-up: dose 10 mg/kg, route intravenous; conditions: in vivo; outline: as §1
Bone marrow [6] = assay: Drug uptake in C57BL/6 mouse bone marrow at 10 mg/kg, iv as single dose measured at 24 hrs; format: ADME, organism-based; set-up: dose 10 mg/kg, route intravenous; conditions: in vivo; outline: as §1
[7] = Drug uptake in C57BL/6 mouse vitreous humor at 10 mg/kg, iv as single dose measured at 24 hrs; format: ADME, organism-based; set-up: dose 10 mg/kg, route intravenous; conditions: in vivo; outline: as §1
[8] = Drug uptake in C57BL/6 mouse adipose tissue at 10 mg/kg, iv as single dose measured at 24 hrs; format: ADME, organism-based; set-up: dose 10 mg/kg, route intravenous; conditions: in vivo
[9] = Ratio of drug level in blood to plasma in C57BL/6 mouse after 30 mins; format: ADME; conditions: blood and plasma
Outline: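 Pooled heparinized whole blood from male C57BL/6 mice was spiked at 0.1, 1, 10 and 100 μM final, in triplicate, and incubated at 37°C for 30 min with mixing every 5 min. Whole blood was sampled, and plasma was obtained by centrifugation. Both were measured by LC-MS/MS, and the ratio was calculated from the whole-blood and plasma concentrations.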

[10] = Fraction unbound in C57BL/6 mouse plasma at 0.1 uM up to 24 hrs by equilibrium dialysis method; format: ADME, cell-free
Outline: (§2)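 Equilibrium dialysis used male C57BL/6 plasma spiked with the drug against PBS across a 5-kDa membrane. The plate was rotated at 37°C under humidified 5% CO2 for 24 h, in triplicate. The plasma side was taken as bound and the PBS side as free, both measured by LC-MS/MS. Fraction unbound was calculated relative to total plasma concentration.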

[11] = Fraction unbound in C57BL/6 mouse plasma at 300 uM up to 24 hrs by equilibrium dialysis method; format: ADME, cell-free; outline: as §2
[12] = Cytotoxicity against doxorubicin-resistant human UKF-NB-3 cells after 96 hrs by MTT assay; format: functional, cell-based; conditions: UKF-NB-3, 96 h
Intestine [13] = assay: Drug uptake in C57BL/6 mouse intestine at 50 to 200 mg/kg, po as single dose measured at 2 hrs; format: ADME, organism-based; set-up: dose 50-200 mg/kg, route oral; conditions: in vivo
Liver [14] = assay: Drug uptake in C57BL/6 mouse liver at 50 to 200 mg/kg, po as single dose measured at 2 hrs; format: ADME, organism-based; set-up: dose 50-200 mg/kg, route oral; conditions: in vivo; outline: as §1
Spleen [15] = assay: Drug uptake in C57BL/6 mouse spleen at 50 to 200 mg/kg, po as single dose measured at 2 hrs; format: ADME, organism-based; set-up: dose 50-200 mg/kg, route oral; conditions: in vivo; outline: as §1
Plasma [16] = assay: Drug uptake in C57BL/6 mouse plasma at 50 to 200 mg/kg, po as single dose measured at 2 hrs; format: ADME, organism-based; set-up: dose 50-200 mg/kg, route oral; conditions: in vivo
Outline: (§3)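 Plasma came from two studies in C57BL/6 mice. Study 1: single iv dose of 10 mg/kg or oral dose of 100 or 200 mg/kg, n = 5, blood by cardiac puncture at 0.5–48 h. Study 2 (males): iv 10 or 20 mg/kg, oral 50 or 100 mg/kg, serial plasma to 24 h (iv) or 16 h (oral). Plasma was separated at 12,000g for 5 min at 4°C and measured by LC-ESI-MS/MS.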

[17] = Drug uptake in C57BL/6 mouse adipose tissue at 50 to 200 mg/kg, po as single dose measured at 2 hrs; format: ADME, organism-based; set-up: dose 50-200 mg/kg, route oral; conditions: in vivo
[18] = Drug uptake in C57BL/6 mouse adrenal gland at 50 to 200 mg/kg, po as single dose measured at 2 hrs; format: ADME, organism-based; set-up: dose 50-200 mg/kg, route oral; conditions: in vivo
Lung [19] = assay: Drug uptake in C57BL/6 mouse lung at 50 to 200 mg/kg, po as single dose measured at 2 hrs; format: ADME, organism-based; set-up: dose 50-200 mg/kg, route oral; conditions: in vivo
Muscle tissue [20] = assay: Drug uptake in C57BL/6 mouse muscle at 50 to 200 mg/kg, po as single dose measured at 2 hrs; format: ADME, organism-based; set-up: dose 50-200 mg/kg, route oral; conditions: in vivo
[21] = Drug uptake in C57BL/6 mouse retina at 50 to 200 mg/kg, po as single dose measured at 2 hrs; format: ADME, organism-based; set-up: dose 50-200 mg/kg, route oral; conditions: in vivo
Brain [22] = assay: Drug uptake in C57BL/6 mouse brain at 50 to 200 mg/kg, po as single dose measured at 2 hrs; format: ADME, organism-based; set-up: dose 50-200 mg/kg, route oral; conditions: in vivo; outline: as §1
Bone marrow [23] = assay: Drug uptake in C57BL/6 mouse bone marrow at 50 to 200 mg/kg, po as single dose measured at 2 hrs; format: ADME, organism-based; set-up: dose 50-200 mg/kg, route oral; conditions: in vivo; outline: as §1
[24] = Drug uptake in C57BL/6 mouse vitreous humor at 50 to 200 mg/kg, po as single dose measured at 2 hrs; format: ADME, organism-based; set-up: dose 50-200 mg/kg, route oral; conditions: in vivo
Intestine [25] = assay: Drug uptake in C57BL/6 mouse intestine at 10 mg/kg, iv as single dose measured at 24 hrs; format: ADME, organism-based; set-up: dose 10 mg/kg, route intravenous; conditions: in vivo
Liver [26] = assay: Drug uptake in C57BL/6 mouse liver at 10 mg/kg, iv as single dose measured at 24 hrs; format: ADME, organism-based; set-up: dose 10 mg/kg, route intravenous; conditions: in vivo; outline: as §1
Spleen [27] = assay: Drug uptake in C57BL/6 mouse spleen at 10 mg/kg, iv as single dose measured at 24 hrs; format: ADME, organism-based; set-up: dose 10 mg/kg, route intravenous; conditions: in vivo; outline: as §1
Plasma [28] = assay: Drug uptake in C57BL/6 mouse plasma at 10 mg/kg, iv as single dose measured at 24 hrs; format: ADME, organism-based; set-up: dose 10 mg/kg, route intravenous; conditions: in vivo; outline: as §3

- Drug uptake [1]: Not Active
- Drug uptake (Lung [2]): Not Active
- Drug uptake (Muscle tissue [3]): Not Active
- Drug uptake [4]: Not Active
- Drug uptake (Brain [5]): Not Active
- Drug uptake (Bone marrow [6]): Not Active
- Drug uptake [7]: Not Active
- Drug uptake [8]: Not Active
- blood plasma ratio at 0.5 h [9]: 0.7
- fraction unbound at 24 h, 0.1 µM [10]: 0.007
- fraction unbound at 24 h, 300 µM [11]: 0.118
- Drug uptake (Intestine [13]): Active
- Drug uptake (Liver [14]): Active
- Drug uptake (Spleen [15]): Active
- Drug uptake (Plasma [16]): Active
- Drug uptake [17]: Active
- Drug uptake [18]: Active
- Drug uptake (Lung [19]): Active
- Drug uptake (Muscle tissue [20]): Active
- Drug uptake [21]: Active
- Drug uptake (Brain [22]): Not Active
- Drug uptake (Bone marrow [23]): Not Active
- Drug uptake [24]: Not Active
- Drug uptake (Intestine [25]): Not Active
- Drug uptake (Liver [26]): Not Active
- Drug uptake (Spleen [27]): Not Active
- Drug uptake (Plasma [28]): Not Active
SMILES: COc1ccc(C2=N[C@@H](c3ccc(Cl)cc3)[C@@H](c3ccc(Cl)cc3)N2C(=O)N2CCNC(=O)C2)c(OC(C)C)c1 [NUTLIN-3]
- pIC50 [12]: 5.25
